Data reported in ChEMBL document CHEMBL1671781, “Discovery and biological characterization of (2R,4S)-1'-acetyl-N-{(1R)-1-[3,5-bis(trifluoromethyl)phenyl]ethyl}-2-(4-fluoro-2-methylphenyl)-N-methyl-4,4'-bipiperidine-1-carboxamide as a new potent and selective neurokinin 1 (NK1) receptor antagonist clinical candidate” (J Med Chem, 2011).
pKi: −log10 of the molar value. Active and inactive are the calls of the source. No cut-off for these calls is given here.

What was measured:
Substance-P receptor = Substance-P receptor (Homo sapiens, UniProt P25103); assay: Displacement of [3H]SP from human NK1 receptor expressed in CHO cells by liquid scintillation counting; format: cell-based
Substance-P receptor, sequence (P25103 whole entry): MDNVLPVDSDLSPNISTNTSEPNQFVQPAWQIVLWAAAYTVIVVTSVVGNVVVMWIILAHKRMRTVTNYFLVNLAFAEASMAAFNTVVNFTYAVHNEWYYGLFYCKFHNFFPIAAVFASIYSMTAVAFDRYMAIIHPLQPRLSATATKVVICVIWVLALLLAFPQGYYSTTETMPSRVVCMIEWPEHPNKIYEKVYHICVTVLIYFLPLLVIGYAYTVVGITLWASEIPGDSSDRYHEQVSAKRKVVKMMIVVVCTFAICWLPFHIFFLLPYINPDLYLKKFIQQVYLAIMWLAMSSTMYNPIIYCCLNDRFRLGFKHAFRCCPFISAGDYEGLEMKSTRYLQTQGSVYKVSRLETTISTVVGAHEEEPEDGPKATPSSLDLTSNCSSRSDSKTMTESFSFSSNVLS

Meriones unguiculatus [1] = assay: Antidepressant activity against po dosed Mongolian gerbil assessed as increase in social interaction time; format: functional, organism-based
Summary of the method: (§1)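 Pairs of unfamiliar male Mongolian gerbils (50-70 g), matched for treatment, placed in arena centre; active social interaction (sniffing, following, partner grooming, wrestling) scored for 5 min. Dosing 1 h before test, po at 0.1, 0.3 and 1.0 mg/kg (10 mL/kg), randomized, 10 animals per group. One-way ANOVA with Dunnett's test or paired t test versus vehicle.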

[2] = Volume of distribution at steady state in marmoset at 1 mg/kg, iv; format: ADME, organism-based, Callithrix jacchus; set-up: dose 1 mg/kg, route intravenous; details: in vivo, read-out: Vdss
Meriones unguiculatus [3] = assay: Toxicity in Mongolian gerbil assessed as abnormal behavior at 0.3 to 1 mg/kg, po; format: organism-based; set-up: dose 0.3-1 mg/kg, route oral; details: in vivo
Summary of the method: (§2)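 Gerbil social interaction arena, po dosing 1 h pretest (0.1, 0.3, 1.0 mg/kg; 10 mL/kg; 10 per group). Abnormal behaviours noted during the 5 min session; sedation checked as locomotor activity scored by line crossing. Compared with vehicle by one-way ANOVA plus Dunnett's test or paired t test.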

Meriones unguiculatus [4] = assay: Inhibition of GR73632-induced foot tapping in sc dosed Mongolian gerbil after 1 hr; format: functional; details: read-out: ID50 (the source's name)
Summary of the method: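 Gerbil foot tapping model: icv GR73632 3 pmol/5 μL into the lateral ventricle, tapping recorded for 3 min after 1 min recovery. Compound given sc 1 h before agonist, seven animals per group.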

[5] = Binding affinity to calcium channel L type dihydropyridine binding site
[6] = target: Sigma non-opioid intracellular receptor 1 (Homo sapiens, UniProt Q99720); assay: Binding affinity to sigma 1 receptor
Sigma non-opioid intracellular receptor 1, sequence (Q99720 whole entry): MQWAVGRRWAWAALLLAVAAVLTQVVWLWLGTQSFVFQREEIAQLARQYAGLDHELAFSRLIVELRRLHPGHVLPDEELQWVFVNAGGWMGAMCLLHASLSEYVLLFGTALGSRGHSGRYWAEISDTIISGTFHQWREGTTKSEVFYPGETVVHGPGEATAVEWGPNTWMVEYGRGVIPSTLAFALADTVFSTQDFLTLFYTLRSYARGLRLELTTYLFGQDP

[7] = Volume of distribution at steady state in cynomolgus monkey at 1 mg/kg, iv; format: ADME, organism-based, Macaca fascicularis; set-up: dose 1 mg/kg, route intravenous; details: in vivo, read-out: Vdss
[8] = Bioavailability in dog at 0.5 mg/kg, iv; format: ADME, organism-based, Canis lupus familiaris; details: in vivo
Summary of the method: (§3)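 Dog (n = 6), cynomolgus monkey (n = 3) and marmoset (n = 3) received an iv bolus at 0.5 mg/kg and po gavage at 1 mg/kg. Serial blood samples taken, spun to plasma, and assayed after protein precipitation by HPLC-MS/MS; parameters derived from plasma concentrations.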

[9] = Half life in rat at 1 mg/kg, iv and po; format: ADME, organism-based; set-up: dose 1 mg/kg, route oral; details: in vivo
Summary of the method: (§4)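 Rats (n = 6) were dosed at 1 mg/kg iv bolus and po by gavage. Serial blood sampling; plasma obtained by centrifugation, then protein precipitation and HPLC-MS/MS quantitation. PK parameters calculated from plasma concentrations.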

[10] = Oral bioavailability in rat at 1 mg/kg; format: ADME, organism-based; details: in vivo; summary of the method: as §4
[11] = Plasma clearance in cynomolgus monkey at 1 mg/kg, iv; format: ADME, organism-based, Macaca fascicularis; set-up: dose 1 mg/kg, route intravenous
[12] = Half life in marmoset at 1 mg/kg, iv; format: ADME, organism-based, Callithrix jacchus; set-up: dose 1 mg/kg, route intravenous; details: in vivo
Meriones unguiculatus [13] = assay: Toxicity in Mongolian gerbil assessed as locomotor activity at 1 mg/kg, po; format: functional, organism-based; set-up: dose 1 mg/kg; summary of the method: as §2
Meriones unguiculatus [14] = assay: Antidepressant activity against Mongolian gerbil assessed as increase in social interaction time at 0.3 to 1 mg/kg, po; format: functional, organism-based; summary of the method: as §1
Meriones unguiculatus [15] = assay: Antidepressant activity against po dosed Mongolian gerbil assessed as increase in social interaction time at 1 mg/kg, po (Rbv = 19+/-1.2seconds); format: functional; summary of the method: as §1
[16] = Half life in mouse at 2 mg/kg, po; format: ADME, organism-based; set-up: dose 2 mg/kg, route oral; details: in vivo
Summary of the method: (§5)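 Mice given 1 mg/kg iv and 2 mg/kg po using a composite design, three animals per time point (n = 21 per arm). Blood collected at nominal times, plasma prepared by centrifugation and analysed by protein precipitation plus HPLC-MS/MS; parameters derived from plasma concentrations.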

[17] = Plasma clearance in marmoset at 1 mg/kg, iv; format: ADME, organism-based, Callithrix jacchus; set-up: dose 1 mg/kg, route intravenous
Mus musculus = assay: Volume of distribution at steady state in mouse at 2 mg/kg, po; format: ADME, organism-based; set-up: dose 2 mg/kg, route oral; details: in vivo
[18] = Half life […] cynomolgus monkey at 1 mg/kg, iv; format: ADME, organism-based, Macaca fascicularis; set-up: dose 1 mg/kg, route intravenous; details: in vivo
[19] = Plasma clearance in mouse at 2 mg/kg, po; format: ADME, organism-based; set-up: dose 2 mg/kg, route oral
[20] = Oral bioavailability in mouse at 2 mg/kg; format: ADME, organism-based; details: in vivo; summary of the method: as §5
[21] = Plasma clearance in dog at 0.5 mg/kg, iv; format: ADME, organism-based, Canis lupus familiaris; set-up: dose 0.5 mg/kg, route intravenous; summary of the method: as §3
Meriones unguiculatus [22] = assay: Inhibition of GR73632-induced foot tapping in orally dosed Mongolian gerbil after 1 hr; format: functional; details: po, read-out: ID50 (the source's name)
Summary of the method: (§6)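 GR73632 (3 pmol/5 μL) injected icv into the lateral ventricle of Mongolian gerbils; after 1 min recovery, hind foot tapping timed for 3 min (max 180 s). Oral compound or vehicle (10 mL/kg) given 1, 4, 8 or 24 h beforehand, at least seven animals per group.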

[23] = Half life in dog at 0.5 mg/kg, iv; format: ADME, organism-based, Canis lupus familiaris; set-up: dose 0.5 mg/kg, route intravenous; details: in vivo; summary of the method: as §3
[24] = Binding affinity to calcium channel L type benzodiazepine binding site
Rattus norvegicus = assay: Volume of distribution at steady state in rat at 1 mg/kg, iv and po; format: ADME, organism-based; set-up: dose 1 mg/kg, route oral; details: in vivo; summary of the method: as §4
[25] = Volume of distribution at steady state in dog at 0.5 mg/kg, iv; format: ADME, organism-based, Canis lupus familiaris; set-up: dose 0.5 mg/kg, route intravenous; details: in vivo, read-out: Vdss; summary of the method: as §3
[26] = Bioavailability in cynomolgus monkey at 1 mg/kg, iv; format: ADME, organism-based, Macaca fascicularis; details: in vivo
[27] = Bioavailability in marmoset at 1 mg/kg, iv; format: ADME, organism-based, Callithrix jacchus; details: in vivo
Meriones unguiculatus [28] = assay: Inhibition of GR73632-induced foot tapping in orally dosed Mongolian gerbil after 24 hrs; format: functional; details: po, read-out: ID50 (the source's name); summary of the method: as §6
[29] = Binding affinity to sodium channel site 2
Meriones unguiculatus [30] = assay: Inhibition of GR73632-induced foot tapping in orally dosed Mongolian gerbil after 8 hrs; format: functional; details: po, read-out: ID50 (the source's name); summary of the method: as §6
Meriones unguiculatus [31] = assay: Inhibition of GR73632-induced foot tapping in orally dosed Mongolian gerbil after 4 hrs; format: functional; details: po, read-out: ID50 (the source's name); summary of the method: as §6

COCCN[C@H]1CCN(C(=O)N(C)[C@H](C)c2cc(C(F)(F)F)cc(C(F)(F)F)c2)[C@@H](c2ccc(F)cc2C)C1
pKi (Substance-P receptor): 9.68

Cc1cc(F)ccc1[C@H]1C[C@@H](N2CCC2)CCN1C(=O)N(C)[C@H](C)c1cc(C(F)(F)F)cc(C(F)(F)F)c1
pKi (Substance-P receptor): 9.75

CC(=O)N1CCN([C@H]2CCN(C(=O)N(C)[C@H](C)c3cc(C(F)(F)F)cc(C(F)(F)F)c3)[C@@H](c3ccc(F)cc3C)C2)CC1 [CASOPITANT]
Activity (Meriones unguiculatus [1]): Dose-dependent effect
Vd [2]: 3.1 L/kg
Activity (Meriones unguiculatus [3]): Non-toxic
ED50 (Meriones unguiculatus [4]): 0.05 mg/kg
pKi [5]: 5.18
pKi [6]: 5.53
Vd [7]: 3 L/kg
bioavailability [8]: 34%
half-life [9]: 1.8 h
bioavailability [10]: 8%
clearance [11]: 26 mL/min/kg
half-life [12]: 1.7 h
Activity (Meriones unguiculatus [13]): Not toxic
Activity (Meriones unguiculatus [14]): Active
Time (Meriones unguiculatus [15]): 36.6 s
half-life [16]: 1.1 h
clearance [17]: 29 mL/min/kg
Vdss (Mus musculus): 4 L/kg
half-life [18]: 2.1 h
CL/F [19]: 120 mL/min/kg
bioavailability [20]: 21%
clearance [21]: 10 mL/min/kg
ED50 (Meriones unguiculatus [22]): 0.08 mg/kg
half-life [23]: 4.5 h
pKi [24]: 5.06
Vdss (Rattus norvegicus): 3.2 L/kg
Vd [25]: 1.9 L/kg
bioavailability [26]: 8%
bioavailability [27]: 14%
ED50 (Meriones unguiculatus [28]): 1.1 mg/kg
pKi [29]: 5.37
ED50 (Meriones unguiculatus [30]): 0.19 mg/kg

CC(=O)N1CCN([C@H]2CCN(C(=O)N(C)Cc3cc(C(F)(F)F)cc(C(F)(F)F)c3)[C@@H](c3ccc(F)cc3C)C2)CC1
pKi (Substance-P receptor): 9.93
ED50 (Meriones unguiculatus [22]): 0.09 mg/kg

Cc1cc(F)ccc1[C@H]1C[C@@H](N(C)C)CCN1C(=O)N(C)[C@H](C)c1cc(C(F)(F)F)cc(C(F)(F)F)c1
pKi (Substance-P receptor): 9.62
ED50 (Meriones unguiculatus [22]): 0.9 mg/kg

CC(=O)N1CCN([C@@H]2CCN(C(=O)N(C)[C@H](C)c3cc(C(F)(F)F)cc(C(F)(F)F)c3)[C@@H](c3ccc(F)cc3C)C2)CC1
ED50 (Meriones unguiculatus [22]): > 0.3 mg/kg

Cc1cc(F)ccc1[C@H]1C[C@@H](NC2CC2)CCN1C(=O)N(C)[C@H](C)c1cc(C(F)(F)F)cc(C(F)(F)F)c1
pKi (Substance-P receptor): 9.49
ED50 (Meriones unguiculatus [31]): 0.39 mg/kg

CN[C@H]1CCN(C(=O)N(C)Cc2cc(C(F)(F)F)cc(C(F)(F)F)c2)[C@@H](c2ccc(F)cc2C)C1
pKi (Substance-P receptor): 9.70

Cc1cc(F)ccc1[C@H]1C[C@@H](N2CCC2)CCN1C(=O)N(C)Cc1cc(C(F)(F)F)cc(C(F)(F)F)c1
pKi (Substance-P receptor): 10.09
ED50 (Meriones unguiculatus [31]): 0.13 mg/kg

Cc1cc(F)ccc1[C@H]1C[C@@H](N2CCCC2)CCN1C(=O)N(C)[C@H](C)c1cc(C(F)(F)F)cc(C(F)(F)F)c1
pKi (Substance-P receptor): 9.85
ED50 (Meriones unguiculatus [22]): 0.92 mg/kg

Cc1cc(F)ccc1[C@H]1C[C@H](N2CCCC2)CCN1C(=O)N(C)[C@H](C)c1cc(C(F)(F)F)cc(C(F)(F)F)c1
pKi (Substance-P receptor): 9.70
ED50 (Meriones unguiculatus [31]): > 1 mg/kg

Cc1cc(F)ccc1[C@H]1C[C@@H](NC2CCC2)CCN1C(=O)N(C)[C@H](C)c1cc(C(F)(F)F)cc(C(F)(F)F)c1
pKi (Substance-P receptor): 9.77

Cc1cc(F)ccc1[C@H]1CNCCN1C(=O)N(C)[C@H](C)c1cc(C(F)(F)F)cc(C(F)(F)F)c1 [VESTIPITANT]
ED50 (Meriones unguiculatus [22]): 0.014 mg/kg

Cc1cc(F)ccc1[C@H]1C[C@H](N(C)C)CCN1C(=O)N(C)[C@H](C)c1cc(C(F)(F)F)cc(C(F)(F)F)c1
pKi (Substance-P receptor): 9.03

Cc1cc(F)ccc1[C@H]1C[C@@H](N2CCCC2)CCN1C(=O)N(C)Cc1cc(C(F)(F)F)cc(C(F)(F)F)c1
pKi (Substance-P receptor): 9.56
ED50 (Meriones unguiculatus [22]): 0.3 mg/kg

Cc1cc(F)ccc1[C@H]1C[C@@H](N(C)C)CCN1C(=O)N(C)Cc1cc(C(F)(F)F)cc(C(F)(F)F)c1
pKi (Substance-P receptor): 10.10
ED50 (Meriones unguiculatus [22]): 0.26 mg/kg

Cc1cc(F)ccc1[C@H]1C[C@H](N2CCC2)CCN1C(=O)N(C)[C@H](C)c1cc(C(F)(F)F)cc(C(F)(F)F)c1
pKi (Substance-P receptor): 9.19
